For nine compounds, IC50, Activity and Drug uptake results are on record in ChEMBL document CHEMBL4699585, “Evaluation of the Pharmacophoric Role of the O-O Bond in Synthetic Antileishmanial Compounds: Comparison between 1,2-Dioxanes and Tetrahydropyrans” (J Med Chem, 2020).

In data set [1] the test system is Leishmania donovani. Briefly: Antileishmanial activity against Leishmania donovani MHOM/MA(BE)/67/ITMAP263 promastigotes infected in primary mouse peritoneal macrophage assessed as reduction in parasite viability measured after 4 days by Giemsa staining-based assay. The class given is functional, organism-based. As to conditions: MHOM/MA(BE)/67/ITMAP263, Peritoneal macrophage, 96 h.

In data set [2] the test system is Leishmania donovani. In words: Antileishmanial activity against Leishmania donovani promastigotes assessed as reduction in parasite viability in presence of 50 uM iron chelator desferrioxamine measured after 24 hrs by microplate alamar blue assay. Format: functional, organism-based. Put shortly: (§1)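 L. donovani promastigotes (MHOM/NP/02/BPK282/0cl4, late log/stationary phase) seeded at 10^6 cells/mL in complete HOMEM, preincubated 24 h at 26 °C with desferrioxamine at four nontoxic doses (1:2 dilutions). Compounds added over a range spanning each one's IC50. Viability read by alamarBlue absorbance at 550/630 nm. FIC values plotted as isobolograms. Duplicates.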

In data set [3] the test system is Leishmania donovani. In words: Antileishmanial activity against Leishmania donovani promastigotes assessed as reduction in parasite viability in presence of 25 uM iron chelator desferrioxamine measured after 24 hrs by microplate alamar blue assay. Format: functional, organism-based. The essentials:
as §1

Data set [4] deals with Leishmania donovani. Briefly: Antileishmanial activity against Leishmania donovani promastigotes assessed as reduction in parasite viability in presence of […] iron chelator desferrioxamine measured after 24 hrs by microplate alamar blue assay. The class given is functional, organism-based. The essentials:
as §1

Data set [5] has as its system Leishmania donovani. In words: Induction of ROS generation in Leishmania donovani promastigotes assessed as increase in intracellular ROS level at IC50 measured up to 60 mins by H2DCFDA probe based fluorimetry analysis. Format: functional, organism-based. The following applies: time min <=60.
Data set [6] concerns Leishmania donovani. In words: Antileishmanial activity against Leishmania donovani promastigotes assessed as reduction in parasite viability in presence of 100 uM iron chelator desferrioxamine measured after 24 hrs by microplate alamar blue assay. Format: functional, organism-based. The essentials:
as §1

Data set [7] has as its system Leishmania donovani. In words: Induction of ROS generation in Leishmania donovani promastigotes assessed as increase in intracellular ROS level at IC50 measured after 24 hrs by H2DCFDA probe based fluorimetry analysis. Format: functional, organism-based.
For data set [8], the system named is Leishmania donovani. In words: Additive antileishmanial activity against Leishmania donovani promastigotes measured after 24 hrs in presence of iron chelator desferrioxamine by microplate alamar blue assay. Format: functional, organism-based. The essentials: as §1
Data set [9] concerns Leishmania donovani. In words: Antileishmanial activity against amastigotes stage of Leishmania donovani D10 infected in mouse RAW264.7 cells assessed as reduction in cell viability incubated from 24 to 72 hrs by Giemsa staining-based assay. Format: functional, organism-based. As to conditions: D10, RAW264.7.
Data set [10] deals with Leishmania donovani. In words: Induction of ROS generation in Leishmania donovani promastigotes at 22 uM measured after 24 hrs by H2DCFDA probe based fluorimetry analysis. The class given is functional, organism-based. Put shortly:
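Late log/stationary L. donovani promastigotes seeded at 10^6 cells mL–1 in HOMEM with 20% FBS and treated 24 h at 26 °C; untreated cells served as negative control. Cells were washed in PBS (pH 7.4), loaded with 10 μM H2DCFDA and kept 35 min in the dark at 26 °C. DCF fluorescence read at ex 488/em 530 nm over 1–60 min. Three independent experiments, each in triplicate.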

The subject of data set [11] is Leishmania donovani. In words: Antileishmanial activity against HePC-resistant wild type promastigote stage of Leishmania donovani MHOM/ET/67/HU3 infected in mouse macrophages assessed as reduction in parasite viability measured after 48 hrs by Giemsa staining-based assay. The following applies: MHOM/ET/67/HU3, Macrophage.
The test system of data set [12] is Leishmania donovani. In words: Antileishmanial activity against sitamaquine-resistant wild type promastigote stage of Leishmania donovani MHOM/ET/67/HU3 infected in mouse macrophages assessed as reduction in parasite viability measured after 48 hrs by Giemsa staining-based assay. The class given is functional, organism-based. The following applies: MHOM/ET/67/HU3, Macrophage.

Data set [13] is described as follows: Drug localization in kinetoplast of Leishmania donovani MHOM/NP/O2/BPK282/0cl4 promastigote at IC50 incubated for 40 to 45 mins by TO-PRO-3 staining based confocal microscopy analysis. The class given is ADME, subcellular. As to conditions: time 40-45 min.
Data set [14] can be described thus: Drug localization in nucleus of Leishmania donovani MHOM/NP/O2/BPK282/0cl4 promastigote at IC50 incubated for 40 to 45 mins by TO-PRO-3 staining based confocal microscopy analysis. Format: ADME, subcellular. The following applies: time 40-45 min.
The nature of data set [15]: Drug localization in cytoplasm of Leishmania donovani MHOM/NP/O2/BPK282/0cl4 promastigote at IC50 incubated for 40 to 45 mins by TO-PRO-3 dye based confocal microscopy analysis. The class given is ADME, subcellular. As to conditions: time 40-45 min.
Data set [16] in a line: Drug localization in Leishmania donovani MHOM/NP/O2/BPK282/0cl4 promastigote at IC50 […] by TO-PRO-3 dye based confocal microscopy analysis. Format: ADME.
Data set [17] concerns Leishmania donovani. Briefly: Antileishmanial activity against wild type promastigote stage of Leishmania donovani LV9 infected in mouse macrophages assessed as reduction in parasite viability measured after 48 hrs by Giemsa staining-based assay. The class given is functional, organism-based. The following applies: LV9, 48 h.

The structures appear in SMILES notation. pIC50: −log10 of the molar value. The source made the active and inactive calls. The calls are words filed in the database; no cut-off is given here.

In the case of `NC[C@@H]1O[C@H](O[C@H]2[C@@H](O)[C@H](O[C@@H]3[C@@H](O)[C@H](N)C[C@H](N)[C@H]3O[C@H]3O[C@H](CO)[C@@H](O)[C@H](O)[C@H]3N)O[C@@H]2CO)[C@H](N)[C@@H](O)[C@@H]1O` [PAROMOMYCIN], the pIC50 in data set [1] was 4.71.
As to `CCCCC1(CCCC)C[C@H](CNCCCn2ccnc2)[C@](C)(OC)OO1` (racemic), the pIC50 in [2] was 5.03; in data set [3], 5.05; in data set [4], 5.18; in data set [6], 5.19. The outcome in [5], in data set [7] and in data set [8] was Active.
For the compound `OCCCCCCC1CCOOC2(CCCCCCCCCCC2)OOC1` (configuration not stated), the pIC50 in [9] is 5.17.
`CCCCCCCCCCCCCCCCOP(=O)([O-])OCC[N+](C)(C)C` [MILTEFOSINE]: in data set [10], the outcome was Active. Moreover, the pIC50 was 4.17 in data set [11] and 5.72 in data set [12].
Turning to `CCCCC1(CCCC)C[C@H](CNCCCCNc2ccc([N+](=O)[O-])c3nonc23)[C@](C)(OC)OO1` (racemic), the Drug uptake entry is “Active” in data set [13], “Not Active” in data set [14] and “Active” in data set [15].
For the compound `CCCCC1(CCCC)CO[C@@](C)(OC)[C@@H](CNCCCCNc2c3ccc(Cl)cc3nc3ccc(OC)cc23)C1` (racemic), the Drug uptake result in data set [16] was “Active”.
For the compound `CCCCC1(CCCC)CO[C@@](C)(OC)[C@@H](CNCCCn2ccnc2)C1` (racemic), the negative logarithm of the IC50 (pIC50) was 5.25 in data set [2], 5.28 in data set [3], 5.27 in data set [4] and 5.34 in data set [6]. The result in [5], in data set [7] and in [8] was Active.
As for `C=CCO[C@@]1(C(F)(F)F)O[C@@H]2C[C@@]3(C)C[C@H]4[C@H](C)CC[C@@H]([C@H]1C)[C@@]24OO3`, the negative logarithm of the IC50 (pIC50) in data set [17] is 5.20; in [12] it was 5.80.
`COc1ccc(N[C@@]2(C(F)(F)F)O[C@@H]3C[C@@]4(C)C[C@H]5[C@H](C)CC[C@@H]([C@H]2C)[C@@]35OO4)cc1`: the negative-log IC50 (pIC50) in data set [17] was 5.82; in data set [12] it was 6.42.
